Measurements from ChEMBL document CHEMBL1240435, “Synthesis of some 3-substituted amino-4,5-tetramethylene thieno[2,3-d][ 1,2,3]-triazin-4(3H)-ones as potential antimicrobial agents” (2010).
≈ marks a conversion by molar mass, not a printed value.

Key:
[1] = system: Staphylococcus epidermidis; test: Antibacterial activity against Staphylococcus epidermidis after 24 hrs by tube dilution method; format: functional
Aspergillus niger [2] = test: Antifungal activity against Aspergillus niger at 50 ug/ml after 48 hrs by agar cup diffusion method; format: functional; settings: read-out: IZ
Salmonella typhi [3] = test: Antibacterial activity against Salmonella typhi after 24 hrs by tube dilution method; format: functional, Salmonella enterica subsp. enterica serovar Typhi; settings: Salmonella enterica
Escherichia coli [4] = test: Antibacterial activity against Escherichia coli after 24 hrs by tube dilution method; format: functional
Staphylococcus aureus [5] = test: Antibacterial activity against Staphylococcus aureus after 24 hrs by tube dilution method; format: functional
Cryptococcus neoformans [6] = test: Antifungal activity against Cryptococcus neoformans after 48 hrs by tube dilution method; format: functional
Aspergillus niger [7] = test: Antifungal activity against Aspergillus niger after 48 hrs by tube dilution method; format: functional
Candida albicans [8] = test: Antifungal activity against Candida albicans at 50 ug/ml after 48 hrs by agar cup diffusion method; format: functional; settings: read-out: IZ
Candida albicans [9] = test: Antifungal activity against Candida albicans after 48 hrs by tube dilution method; format: functional
Escherichia coli [10] = test: Antibacterial activity against Escherichia coli at 50 ug/ml after 24 hrs by agar cup diffusion method; format: functional; settings: read-out: IZ
In short: (§1)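 Compounds dissolved in DMF. A fresh bacterial subculture in isotonic NaCl was mixed into sterile assay medium at 40–45 °C and poured into Petri dishes. Test solution went into marked wells. Plates stood 5 min, were covered for 1 h, then incubated at 37 °C for 24 h. Inhibition zones were measured as the average of three readings.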

Salmonella typhi [11] = test: Antibacterial activity against Salmonella typhi at 50 ug/ml after 24 hrs by agar cup diffusion method; format: functional, Salmonella enterica subsp. enterica serovar Typhi; settings: Salmonella enterica, read-out: IZ
In short: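 Agar cup diffusion against an ATCC or IMTECH standard strain. The test compound is dissolved in DMF. A fresh bacterial subculture in isotonic NaCl is mixed into sterile medium at 40–45 °C and poured into plates. Solution is added to marked wells, left 5 min, then covered 1 h. Plates are incubated at 37 °C for 24 h. The inhibition zone is the mean of three readings, with ampicillin as reference.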

[12] = system: Staphylococcus epidermidis; test: Antibacterial activity against Staphylococcus epidermidis at 50 ug/ml after 24 hrs by agar cup diffusion method; format: functional; settings: read-out: IZ; in short: as §1
Staphylococcus aureus [13] = test: Antibacterial activity against Staphylococcus aureus at 50 ug/ml after 24 hrs by agar cup diffusion method; format: functional; settings: read-out: IZ; in short: as §1
Cryptococcus neoformans [14] = test: Antifungal activity against Cryptococcus neoformans at 50 ug/ml after 48 hrs by agar cup diffusion method; format: functional; settings: read-out: IZ

| Compound | MIC [1] [mg/L] | zone of inhibition at 50 µg/mL (Aspergillus niger [2]) [mm] | MIC (Salmonella typhi [3]) [mg/L] | MIC (Escherichia coli [4]) [mg/L] | MIC (Staphylococcus aureus [5]) [mg/L] | MIC (Cryptococcus neoformans [6]) [mg/L] | MIC (Aspergillus niger [7]) [mg/L] | zone of inhibition at 50 µg/mL (Candida albicans [8]) [mm] | MIC (Candida albicans [9]) [mg/L] | zone of inhibition at 50 µg/mL (Escherichia coli [10]) [mm] | zone of inhibition at 50 µg/mL (Salmonella typhi [11]) [mm] | zone of inhibition at 50 µg/mL [12] [mm] | zone of inhibition at 50 µg/mL (Staphylococcus aureus [13]) [mm] | zone of inhibition at 50 µg/mL (Cryptococcus neoformans [14]) [mm] |
| --- | --- | --- | --- | --- | --- | --- | --- | --- | --- | --- | --- | --- | --- | --- |
| O=c1[nH]nnc2sc3c(c12)CCCC3 | 37.5 (≈ 181 µM) | 4 | 37.5 (≈ 181 µM) | 50 (≈ 241 µM) | 37.5 (≈ 181 µM) | 125 (≈ 603 µM) | 37.5 (≈ 181 µM) | 3 | 50 (≈ 241 µM) |  |  |  |  |  |
| Cn1nnc2sc3c(c2c1=O)CCCC3 | 37.5 (≈ 169 µM) | 6 | 37.5 (≈ 169 µM) | 50 (≈ 226 µM) | 37.5 (≈ 169 µM) | 125 (≈ 565 µM) | 37.5 (≈ 169 µM) | 4 | 50 (≈ 226 µM) | 12 | 14 | 18 | 16 |  |
| CCn1nnc2sc3c(c2c1=O)CCCC3 | 37.5 (≈ 159 µM) | 6 | 37.5 (≈ 159 µM) | 50 (≈ 212 µM) | 37.5 (≈ 159 µM) | 125 (≈ 531 µM) | 37.5 (≈ 159 µM) | 5 | 50 (≈ 212 µM) | 16 | 16 | 16 | 18 |  |
| O=c1c2c3c(sc2nnn1-c1ccccc1)CCCC3 | 25 (≈ 88.2 µM) | 6 | 37.5 (≈ 132 µM) | 37.5 (≈ 132 µM) | 25 (≈ 88.2 µM) | 125 (≈ 441 µM) | 37.5 (≈ 132 µM) | 4 | 50 (≈ 176 µM) | 12 | 12 | 17 | 20 |  |
| Cc1ccccc1-n1nnc2sc3c(c2c1=O)CCCC3 | 25 (≈ 84.1 µM) | 6 | 25 (≈ 84.1 µM) | 37.5 (≈ 126 µM) | 25 (≈ 84.1 µM) | 75 (≈ 252 µM) | 25 (≈ 84.1 µM) | 4 | 37.5 (≈ 126 µM) | 14 | 12 | 18 | 20 |  |
| Cc1cccc(-n2nnc3sc4c(c3c2=O)CCCC4)c1 | 25 (≈ 84.1 µM) | 8 | 25 (≈ 84.1 µM) | 37.5 (≈ 126 µM) | 25 (≈ 84.1 µM) | 75 (≈ 252 µM) | 25 (≈ 84.1 µM) | 4 | 37.5 (≈ 126 µM) | 14 | 14 | 20 | 24 | 6 |
| Cc1ccc(-n2nnc3sc4c(c3c2=O)CCCC4)cc1 | 25 (≈ 84.1 µM) | 8 | 25 (≈ 84.1 µM) | 37.5 (≈ 126 µM) | 25 (≈ 84.1 µM) | 75 (≈ 252 µM) | 25 (≈ 84.1 µM) | 5 | 37.5 (≈ 126 µM) | 20 | 18 | 28 | 28 | 5 |
| O=c1c2c3c(sc2nnn1-c1ccc(F)cc1)CCCC3 | 6.75 (≈ 22.4 µM) | 10 | 12.5 (≈ 41.5 µM) | 12.5 (≈ 41.5 µM) | 6.75 (≈ 22.4 µM) | 75 (≈ 249 µM) | 12.5 (≈ 41.5 µM) | 8 | 37.5 (≈ 124 µM) | 26 | 24 | 32 | 32 | 8 |
| O=c1c2c3c(sc2nnn1-c1ccccc1Cl)CCCC3 | 12.5 (≈ 39.3 µM) | 14 | 12.5 (≈ 39.3 µM) | 25 (≈ 78.7 µM) | 12.5 (≈ 39.3 µM) | 50 (≈ 157 µM) | 12.5 (≈ 39.3 µM) | 8 | 25 (≈ 78.7 µM) | 24 | 20 | 30 | 30 | 9 |
| O=c1c2c3c(sc2nnn1-c1cccc(Cl)c1)CCCC3 | 12.5 (≈ 39.3 µM) | 13 | 12.5 (≈ 39.3 µM) | 25 (≈ 78.7 µM) | 12.5 (≈ 39.3 µM) | 50 (≈ 157 µM) | 12.5 (≈ 39.3 µM) | 8 | 25 (≈ 78.7 µM) | 26 | 24 | 30 | 32 | 8 |
| O=c1c2c3c(sc2nnn1-c1ccc(Cl)cc1)CCCC3 | 12.5 (≈ 39.3 µM) | 16 | 12.5 (≈ 39.3 µM) | 25 (≈ 78.7 µM) | 12.5 (≈ 39.3 µM) | 37.5 (≈ 118 µM) | 12.5 (≈ 39.3 µM) | 10 | 25 (≈ 78.7 µM) | 26 | 26 | 32 | 34 | 10 |
| O=c1c2c3c(sc2nnn1-c1ccc(F)c(Cl)c1)CCCC3 | 12.5 (≈ 37.2 µM) | 10 | 12.5 (≈ 37.2 µM) | 25 (≈ 74.5 µM) | 12.5 (≈ 37.2 µM) | 50 (≈ 149 µM) | 25 (≈ 74.5 µM) | 7 | 37.5 (≈ 112 µM) | 24 | 20 | 24 | 26 | 8 |
| CC1(C)S[C@@H]2[C@H](NC(=O)[C@H](N)c3ccccc3)C(=O)N2[C@H]1C(=O)O [AMPICILLIN] | 1.56 (≈ 4.46 µM) |  | 6.25 (≈ 17.9 µM) | 4 (≈ 11.4 µM) | 0.5 (≈ 1.43 µM) |  |  |  |  | 28 | 26 | 36 | 40 |  |
| Clc1ccc(COC(Cn2ccnc2)c2ccc(Cl)cc2Cl)c(Cl)c1.O=[N+]([O-])O (stereo not drawn) [MICONAZOLE NITRATE] |  | 16 |  |  |  | 20 | 10 | 12 | 12.5 |  |  |  |  | 14 |
